Activity calls are given as the source filed them. No cut-off for these calls is given here.

One data set addresses CDK6/cyclin D1 (Homo sapiens, UniProt Q00534). Kind of data set: Inhibition of human CDK6/Cyclin D1 using RB protein as substrate preincubated for 20 mins followed by [gamma-33P]-ATP addition measure after 120 mins by filter binding method. The class given is protein-complex assay. The method in brief: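 Compound preincubated with kinase 20 min at room temperature. Reaction started with 10 μM [γ-33P]ATP and run 120 min at 25°C. Filter-binding read-out, curve-fitted IC50; mean ± SD of three independent experiments.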

Another data set deals with RS4-11. Kind of data set: Growth inhibition of human RS4:11 cells after 72 hrs by CellTiter-Glo assay. The class given is functional. Particulars: RS4-11, 72 h. On the technique in general: Cellular ATP, detected with luciferase, serves as a proxy for viable cell number.
Data set [1] is described as follows: Terminal half life in human liver microsomes by LC-MS/MS analysis. It counts as ADME, microsome. Particulars: read-out: beta t1/2 (converted). In outline:
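Metabolic stability measured by incubating compound in human, rat, mouse, dog and monkey liver microsomes. Terminal t1/2 determined.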

A short description of data set [2]: Intrinsic clearance in rat liver microsomes by LC-MS/MS analysis. Particulars: read-out: CLH. The class given is ADME, microsome.
The nature of data set [3]: Intrinsic clearance in mouse liver microsomes by LC-MS/MS analysis. The class given is ADME, microsome. Particulars: read-out: CLH. Background: Microsomes from liver hold many membrane-bound enzymes, among them those of drug oxidation.
A short description of data set [4]: Intrinsic clearance in dog liver microsomes by LC-MS/MS analysis. Conditions: read-out: CLH. It counts as ADME, Canis lupus familiaris, microsome.
For data set [5], the system named is MV4-11. Kind of data set: Antitumor activity against human MV4-11 cells xenografted in nu/nu mouse assessed as tumor regression at 15 mg/kg, iv qd measured on day 21 relative to vehicle-treated control. The class given is functional. Background: A xenograft is tissue or cells of one species grown in another, often human tumour cells in immunodeficient mice.
The test system of data set [6] is MV4-11. Kind of data set: Antitumor activity against human MV4-11 cells xenografted in nu/nu mouse assessed as tumor regression at 40 mg/kg, iv qd measured on day 21 relative to vehicle-treated control. It counts as functional. The method in brief:
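Female nu/nu mice bearing MV4-11 xenografts; dosing began once tumors reached 200 mm3. Given iv once daily for 21 days, with a vehicle-only group. Body weight and tumor size tracked relative to initial values, set as 100%. Tumors weighed at the end of the 22-day treatment period.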

The next data set deals with Mus musculus. Kind of data set: Toxicity in nu/nu mouse xenografted with human MV4-11 cells assessed as body weight loss at 15 to 40 mg/kg, iv qd administered for 21 days measuring during compound dosing. It counts as organism-based. Particulars: in vivo, 504 h. In outline: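 Female nu/nu mice carried established MV4-11 xenografts. Once tumors reached 200 mm3, mice were grouped and given compound or vehicle by intravenous injection once daily at 15, 30 or 40 mg/kg/d for 21 days. A Cytarabine arm received 50 mg/kg/d iv. Body weight was tracked during dosing and expressed relative to initial weight set as 100%.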

Data set [7] relates to MV4-11. The data set can be described thus: Induction of apoptosis in human MV4-11 cells assessed as early apoptotic cells at 1 uM after 24 hrs by annexin V-FITC/propidium iodide staining-based flow cytometric method (reference value: 3.54%). It counts as functional.
Data set [8] has as its system MV4-11. The data set can be described thus: Induction of apoptosis in human MV4-11 cells assessed as late apoptotic cells at 1 uM after 24 hrs by annexin V-FITC/propidium iodide staining-based flow cytometric method (reference value: 2.54%). It counts as functional.
For data set [9], the system named is MV4-11. The data set can be described thus: Induction of apoptosis in human MV4-11 cells assessed as early apoptotic cells at 2 uM after 24 hrs by annexin V-FITC/propidium iodide staining-based flow cytometric method (reference value: 3.54%). The class given is functional.
The subject of data set [10] is MV4-11. Kind of data set: Cell cycle arrest in human MV4-11 cells assessed as accumulation at G0/G1 phase after 24 hrs by propidium iodide/BrdU staining-based flow cytometric method. The class given is functional. The method in brief: (§1)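 Cells treated with compound for 24 h, then fixed. Double-stained with propidium iodide and BrdU for flow cytometric analysis of cell cycle distribution.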

The next data set relates to HCT-116. Kind of data set: Cell cycle arrest in human HCT116 cells assessed as accumulation at G2/M phase at 0.1 to 1 uM after 24 hrs by propidium iodide/BrdU staining-based flow cytometric method. The class given is functional. In outline: as §1
Data set [11] has as its target Receptor-type tyrosine-protein kinase FLT3 (Homo sapiens) (UniProt P36888). Kind of data set: Inhibition of FLT3 phosphorylation in human MV4-11 cells at 0.02 to 1 uM after 24 hrs by Western blot analysis. It counts as cell-based. In outline: (§2)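 MV4-11 cells treated with increasing concentrations of compound for 24 h. Lysates immunoblotted for phosphorylated FLT3, STAT5, ERK, AKT and Rb.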

Data set [12] shares this target. The data set can be described thus: Inhibition of FLT3 phosphorylation in human MV4-11 cells assessed as decrease in STAT5 phosphorylation at 0.02 to 1 uM after 24 hrs by Western blot analysis. It counts as cell-based. In outline:
as §2

Data set [13] shares this target. Kind of data set: Inhibition of FLT3 phosphorylation in human MV4-11 cells assessed as decrease in ERK phosphorylation at 0.02 to 1 uM after 24 hrs by Western blot analysis. It counts as cell-based. In outline: as §2
For data set [14] the target is unchanged. Kind of data set: Inhibition of FLT3 phosphorylation in human MV4-11 cells assessed as decrease in AKT phosphorylation at 0.02 to 1 uM after 24 hrs by Western blot analysis. The class given is cell-based. In outline: as §2

Receptor-type tyrosine-protein kinase FLT3 (Homo sapiens), sequence (P36888 whole entry): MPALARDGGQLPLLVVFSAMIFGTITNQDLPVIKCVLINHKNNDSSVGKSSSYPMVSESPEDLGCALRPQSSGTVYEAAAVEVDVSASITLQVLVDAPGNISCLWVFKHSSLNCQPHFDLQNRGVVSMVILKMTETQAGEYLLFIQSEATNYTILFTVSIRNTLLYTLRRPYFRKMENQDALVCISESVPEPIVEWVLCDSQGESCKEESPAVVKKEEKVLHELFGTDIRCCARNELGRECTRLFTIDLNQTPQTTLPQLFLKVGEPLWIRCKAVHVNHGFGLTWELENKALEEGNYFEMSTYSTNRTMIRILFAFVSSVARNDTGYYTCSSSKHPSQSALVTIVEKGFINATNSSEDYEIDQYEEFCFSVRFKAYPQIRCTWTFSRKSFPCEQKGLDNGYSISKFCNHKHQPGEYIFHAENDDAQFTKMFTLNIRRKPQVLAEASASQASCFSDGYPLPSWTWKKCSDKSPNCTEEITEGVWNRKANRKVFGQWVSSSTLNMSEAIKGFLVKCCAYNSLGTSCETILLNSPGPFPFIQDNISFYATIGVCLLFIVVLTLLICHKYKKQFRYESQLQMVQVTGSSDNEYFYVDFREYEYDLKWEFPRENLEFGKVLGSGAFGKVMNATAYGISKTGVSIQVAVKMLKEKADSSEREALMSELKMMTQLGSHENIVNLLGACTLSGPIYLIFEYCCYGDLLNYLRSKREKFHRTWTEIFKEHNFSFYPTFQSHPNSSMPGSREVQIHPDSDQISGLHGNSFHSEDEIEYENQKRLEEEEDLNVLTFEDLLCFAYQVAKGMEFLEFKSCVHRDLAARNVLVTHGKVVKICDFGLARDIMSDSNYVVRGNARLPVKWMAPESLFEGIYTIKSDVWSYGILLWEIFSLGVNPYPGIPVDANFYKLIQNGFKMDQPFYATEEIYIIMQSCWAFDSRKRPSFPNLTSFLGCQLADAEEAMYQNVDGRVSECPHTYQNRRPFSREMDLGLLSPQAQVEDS
CDK6/cyclin D1, sequence (P24385 whole entry): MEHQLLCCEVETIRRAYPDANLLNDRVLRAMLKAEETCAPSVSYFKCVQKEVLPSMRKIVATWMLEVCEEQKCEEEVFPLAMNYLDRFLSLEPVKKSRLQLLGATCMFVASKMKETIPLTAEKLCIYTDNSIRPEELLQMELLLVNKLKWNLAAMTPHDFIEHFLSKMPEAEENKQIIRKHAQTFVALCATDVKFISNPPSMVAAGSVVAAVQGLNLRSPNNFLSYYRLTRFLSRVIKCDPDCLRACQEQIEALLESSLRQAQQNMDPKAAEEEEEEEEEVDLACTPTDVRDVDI
CDK6/cyclin D1, sequence (Q00534 whole entry): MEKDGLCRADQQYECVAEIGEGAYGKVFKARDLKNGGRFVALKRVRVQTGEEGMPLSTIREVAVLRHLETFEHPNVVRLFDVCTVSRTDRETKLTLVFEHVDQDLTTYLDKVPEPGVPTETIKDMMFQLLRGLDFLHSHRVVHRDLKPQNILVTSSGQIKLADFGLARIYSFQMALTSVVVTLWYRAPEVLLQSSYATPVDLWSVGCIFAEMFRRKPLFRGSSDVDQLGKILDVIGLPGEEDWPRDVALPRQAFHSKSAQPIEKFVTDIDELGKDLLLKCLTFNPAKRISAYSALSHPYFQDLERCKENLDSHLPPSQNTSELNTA

As usually defined, the IC50 is the concentration at which inhibition is half-maximal. In general, GI50 refers to the concentration giving 50% growth inhibition. A higher GI50 goes with lower sensitivity of the cells. For `CN1CCN(Cc2ccc(NC(=O)c3n[nH]cc3Nc3ncnc4[nH]ccc34)cc2)CC1`, on CDK6/cyclin D1, the IC50 was determined as 1.96 nM. In the data set on RS4-11, the GI50 is 50 nM. Also, in [1], the half-life is 1.72 h. For the same compound, the CLint scaled in data set [2] turned out to be 40.3 mL/min/kg; in data set [3], 139 mL/min/kg; in data set [4], 129 mL/min/kg. In addition, the Activity with MV4-11 [5] is on record as -6.11%; with MV4-11 [6], 81.33%; with Mus musculus it was “Non-Toxic”; in the data set on MV4-11 [7], 31.56%; in the data set with MV4-11 [8] it was 14.79%; in the data set on MV4-11 [9] it was 54.13%. In addition, in the data set with MV4-11 [10], the Activity result was “Dose-dependent effect”. In addition, the outcome in the data set with HCT-116 was Active. In addition, the inhibition result in data set [11], in data set [12], in data set [13] and in data set [14] was “Active” in each case.

The values above are taken from ChEMBL document CHEMBL4052828, “Discovery of 4-((7H-Pyrrolo[2,3-d]pyrimidin-4-yl)amino)-N-(4-((4-methylpiperazin-1-yl)methyl)phenyl)-1H-pyrazole-3-carboxamide (FN-1501), an FLT3- and CDK-Kinase Inhibitor with Potentially High Efficiency against Acute Myelocytic Leukemia” (J Med Chem, 2018).
